Assay outcomes: PubChem BioAssay, SRMLSC
Shown is part of a subset that was picked to be rich in hits.
HUVEC prolif 384 = inhibitors of HUVEC proliferation, primary screen, cell-based, 384-well; CellTiter-Glo luminescence, 72 h; stronger effect = lower value; viability, % at 10 µM (by protocol); 1.1% of 86,000 active; AID 648, 2007;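 active = viability at or below 30%; inactive = viability above 30%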;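 note: 100% = median luminescence of DMSO-only cell control wells on each plate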
bCat KO growth = primary screen for growth suppressors in beta-catenin knockout HCT116 cells (colon tumor, human) | 1.5% of 140,000 active | AID 818, 2007 | viability, % at 10 µM | HCT116 beta-catenin knockout viability, CellTiter-Glo, 60 h; stronger effect = lower value;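 active = viability at or under a set limit, the compound median less 4 SD, cut at about 6% in these data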;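 note: 0% = Hyamine 1622 control at 20 µM and 100% = untreated cell control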
Fibroblast inh = antiproliferative effect on LL 47 fibroblasts – human, LL 47 cells, CellTiter-Glo luminescence, primary screen; viability, % at 10 µM; 1.1% of 85,000 active; AID 719, 2007; LL 47 human lung fibroblast viability, ATP luminescence; stronger effect = lower value;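 active = viability at or below 50% in the single dose screen; inactive = viability above 50%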;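 note: compound exposure lasted 72 h before the ATP readout; 100% = median luminescence of untreated cell-only wells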
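Assay system: human lung fibroblast line LL 47, low passage. Input: 1,150 fibroblasts seeded per well. Times: overnight cell rest, 72 h compound treatment at 37 °C. Evaluation: % viability of median cell-only signal. Technique: luminescent ATP detection, CellTiter-Glo. Control set: cell-only wells, no compound.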
HCT116 PTEN-null = growth suppression of PTEN-null HCT116, primary screen, cell-based, CellTiter-Glo | HCT116 PTEN-null viability, 60 h; stronger effect = lower value | viability, % at 10 µM | 1.2% of 140,000 active;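 active = viability at or below a set limit, 4 SD under the median of all tested compounds, cut at about 3.7% in these data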;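 note: PTEN knockout HCT116 line with beta catenin targeted HCT116 as companion control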
H69AR inhibit = proliferation blockers of H69AR lung cancer cells, primary screen, cell-based, human, 86K library; H69AR lung tumor viability, ATP luminescence, 72 h; stronger effect = lower value; 6% of 85,000 active; AID 598, 2007; viability, % at 10 µM;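 active = viability at or below 40%; inactive = viability above 40%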;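 note: multidrug resistant small cell line overexpressing MRP-1 efflux transporter; 100% = mean luminescence of untreated control wells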
Numbers without * were called inactive; . = not tested or not shown.

SMILES	HUVEC prolif 384	bCat KO growth	Fibroblast inh	HCT116 PTEN-null	H69AR inhibit
O=S(=O)(Nc1cccc(-c2nc3cccnc3s2)c1)c1ccc2c(c1)OCCO2	78	84	104	73	80
CCOC(=O)N1CCN(C(=O)c2ccccc2CCc2ccccc2)CC1	96	79	101	94	72
CCCc1cc(=O)[nH]c(-n2[nH]c3c(c2=O)CCCC3)n1	.	4.7*	.	10	.
CCN(CC)CCCNc1nc2cc(OC)c(OC)cc2c2nc(-c3ccccc3)nn12	26*	0.8*	1.8*	0.8*	6.5*
O=C(CSc1nnc(-c2ccc(O)cc2)n1Cc1ccccc1)NNC(=O)c1ccc(Br)cc1	.	98	.	106	.
CCSc1ccc(NC(=O)c2cccnc2)cc1	105	94	100	84	33*
CCCn1c2ccccc2c2nnc(SC(CC)C(=O)Nc3sc4c(c3C#N)CCCC4)nc21 (stereo not drawn)	.	79	.	66	.
CCOC(=O)Cc1c(C)nc2c(-c3ccc(OC)cc3)c(C)nn2c1C	71	81	77	90	23*
Cc1ccccc1N1CCN(C2=NC(=O)/C(=C/c3cn[nH]c3-c3ccccc3)S2)CC1	.	73	.	82	.
CC1(C)OC(=O)C(=NNc2ccc(Br)cc2)C(=O)O1	.	78	.	91	.
COc1ccc(/C=N/N=C2\SC(CC(=O)O)C(=O)N2c2ccccc2)c(OC)c1 (stereo not drawn)	.	91	.	91	.
O=c1c(-c2ccc(O)cc2)coc2cc(OC3OC(CO)C(O)C(O)C3O)ccc12 (stereo not drawn)	.	93	.	88	.
Cc1cc(C)c(NC(=O)COC(=O)/C=C/c2cccs2)c(C)c1	.	97	.	92	.
CCOC(=O)CNC(=O)CNC(=O)c1ccc(OCC(C)C)cc1	89	91	82	97	54
Cc1scc(C(=O)N/N=C/c2ccc(Cl)s2)c1C	.	35	.	43	.
CCN(CC)S(=O)(=O)c1cc(C(=O)Nc2ccccc2[N+](=O)[O-])ccc1Cl	.	9	.	2.5*	.
CC1(C)Cc2c(C#N)c(N3CCN(C(=O)c4ccco4)CC3)nc(-c3ccco3)c2CS1	.	85	.	74	.
O=[N+]([O-])c1cccc(/C=C/c2nc(C=Nc3ccc4ccccc4c3)c(O)o2)c1	.	18	.	2.7*	.
CCOC(=O)c1[nH]c2ccc(OC)cc2c1NC(=S)N1CCN(c2ccccc2OC)CC1	.	20	.	20	.
O=C(/C=C/c1ccc2c(c1)OCO2)c1ccco1	.	18	.	20	.
CC(O)CNc1nc2ccccc2n1-c1ncnc2sc3c(c12)CCC3 (stereo not drawn)	53	47	81	57	38*
COc1ccccc1N1CCN(C(=O)c2cc(-c3ccc(C)cc3)on2)CC1	106	85	105	87	96
Cn1c(O)c(N=NC(=O)Cn2c(C(F)(F)F)nc3ccccc32)c2ccccc21	.	61	.	43	.
COc1cccc(/C=N/Nc2snc(SC)c2C#N)c1O	61	22	68	26	20*
O=c1[nH]c(NC2CCCCC2)c([N+](=O)[O-])c(=O)[nH]1	.	94	.	104	.
SMILES	HUVEC prolif 384	bCat KO growth	Fibroblast inh	HCT116 PTEN-null	H69AR inhibit
CCNS(=O)(=O)c1ccc(CCC(=O)NCCC2=CCCCC2)cc1	.	96	.	96	.
CCN(CC)C(=S)SCC(=O)c1ccccc1	.	110	.	104	.
O=C(c1ccc(Cl)c(S(=O)(=O)Nc2ccc(F)cc2)c1)N1CCN(c2ccccn2)CC1	74	80	99	88	36*
Cc1cccc2c1NC(=O)/C2=C\C(=O)c1cccs1	29*	4.9*	6.1*	2.2*	2.1*
O=C(Nc1ccc2c(c1)OCO2)c1cnn2c(C(F)(F)F)cc(-c3ccco3)nc12	66	75	53	70	27*
Cc1ccc(NS(=O)(=O)c2ccc(N3C(=O)CCC3=O)cc2)cc1	.	82	.	86	.
O=C(Nc1ccc(-c2nc3ccccc3[nH]2)cc1)c1ccc2c(c1)OCO2	.	2.6*	.	2.5*	.
CCc1cccc(CC)c1NC(=S)NCCc1c(C)[nH]c2ccc(C)cc12	.	6	.	2.6*	.
CCOc1ccc(N(CCC#N)S(=O)(=O)c2ccc(OC)cc2)cc1	80	62	85	56	21*
CC(=O)Nc1cccc(C(=O)/C=C/c2ccc(C)cc2)c1	.	2.7*	.	1.9*	.
Cc1ccc(NC(=O)CSc2nc(-c3ccco3)cc(C(F)(F)F)n2)cc1C	48	29	72	26	22*
O=C(NS(=O)(=O)Oc1cccc(Cl)c1Cl)OC[C@@H]1CCCN2CCCCC12 (stereo partly drawn)	.	81	.	95	.
CCCCCOc1ccc(C(=O)NCC(=O)NCC(=O)OCC)cc1	56	36	83	36	25*
COc1ccc(-c2nc(NC(=O)C3CCN(c4nc5ccccc5o4)CC3)sc2C)cc1	59	47	86	34	32*
COc1ccc(CCC(=O)Nc2nc3ccccc3[nH]2)cc1OC	93	103	100	94	90
N#Cc1ccccc1/C=N/Nc1nc(-c2ccccc2)c2cc(Br)ccc2n1	.	2.1*	.	6	.
CCn1c(SCc2ccc(C#N)cc2)nnc1-c1ccc(S(=O)(=O)N2CCCCC2)cc1	75	75	87	66	34*
CN(C)c1ncnc2c1ncn2C1OC(CO)C(O)C1O (stereo not drawn)	15*	5.2*	41*	4	6.8*
CC(=O)OC1COC(N2CCc3cc(Br)c([N+](=O)[O-])cc32)C(OC(C)=O)C1OC(C)=O (stereo not drawn)	.	101	.	94	.
CCOc1ccc(OCC)c(NC(=O)C2CCCN(S(=O)(=O)c3c(C)noc3C)C2)c1 (stereo not drawn)	78	18	82	22	19*
Cc1ccc2nc(/C(C#N)=C\c3ccc(N4CCCCC4)c([N+](=O)[O-])c3)[nH]c2c1	106	27	98	9	18*
Cc1cc(C(=O)CSc2nnc(-c3cccnc3)n2-c2ccccc2F)c(C)n1C	112	58	93	52	34*
C/C(=N/NC(=O)c1ccco1)c1ccc(NC(=O)c2ccc(F)cc2)cc1	.	86	.	90	.
CCN(CC)c1ccc(NC(=O)CSc2nc3ccccc3c(=O)n2-c2cc(S(=O)(=O)N(C)C)ccc2C)cc1	.	90	.	100	.
COc1cc2c(=O)n(-c3ccc(C)cc3)c(=O)n(CC(=O)c3ccc4c(c3)OCO4)c2cc1OC	111	99	98	102	55
SMILES	HUVEC prolif 384	bCat KO growth	Fibroblast inh	HCT116 PTEN-null	H69AR inhibit
Cc1nc2sccn2c(=O)c1CCN1CCC(=C(c2ccc(F)cc2)c2ccc(F)cc2)CC1	32*	40	95	46	48
CCSc1nc(-c2ccccc2)nc(C(Cl)Cl)n1	.	4.2*	.	2.0*	.
O=C(NCc1ccco1)c1nc2c(nnn2Cc2ccccc2Cl)c(=O)[nH]1	14*	8	31*	7	25*
N#Cc1ccccc1NC(=O)CSc1nnc(-c2ccccc2O)n1-c1ccccc1	84	99	90	98	33*
CN1CCN(c2ccc(Cl)cc2NC(=O)c2ccc(S(=O)(=O)N3CCCCCC3)cc2)CC1	35	77	89	79	2.5*
CCn1cc(Cl)c(C(=O)N2N=C(c3ccc4ccccc4c3)CC2c2ccccc2O)n1 (stereo not drawn)	.	42	.	29	.
COc1ccc(CC(=O)Nc2ccc(-c3noc(-c4ccccc4OC)n3)cc2)cc1	26*	95	66	91	17*
CCc1ccccc1NC(=O)C(CC)Sc1nc2cc3c(cc2c(=O)n1Cc1ccco1)OCO3 (stereo not drawn)	46	102	85	101	6.3*
